Laboratory results taken from ChEMBL document CHEMBL1145827, “Structure-activity relationship comparison of (S)-2beta-substituted 3alpha-(bis[4-fluorophenyl]methoxy)tropanes and (R)-2beta-substituted 3beta-(3,4-dichlorophenyl)tropanes at the dopamine transporter” (J Med Chem, 2003).

What was measured:
[1] = molecular target: T1, Muscarinic acetylcholine receptor M1 (Rattus norvegicus, UniProt P08482); assay: Binding affinity towards Muscarinic acetylcholine receptor M1 using [3H]pirenzepine as radioligand was determined
T1 sequence (P08482 whole entry): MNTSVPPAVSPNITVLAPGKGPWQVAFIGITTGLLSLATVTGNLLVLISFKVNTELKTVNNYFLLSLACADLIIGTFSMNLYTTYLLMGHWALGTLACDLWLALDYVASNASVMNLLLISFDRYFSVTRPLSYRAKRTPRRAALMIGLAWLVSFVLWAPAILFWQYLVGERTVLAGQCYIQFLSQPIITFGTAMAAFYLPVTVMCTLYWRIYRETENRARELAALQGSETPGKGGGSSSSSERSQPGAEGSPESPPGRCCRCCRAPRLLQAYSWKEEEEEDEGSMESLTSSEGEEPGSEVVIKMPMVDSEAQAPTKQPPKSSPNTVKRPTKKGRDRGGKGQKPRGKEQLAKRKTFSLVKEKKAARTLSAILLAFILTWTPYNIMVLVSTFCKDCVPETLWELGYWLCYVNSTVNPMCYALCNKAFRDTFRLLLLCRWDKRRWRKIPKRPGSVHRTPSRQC
Method in brief: (§1)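 Radioligand displacement binding for SERT, NET and muscarinic receptors. Ki from at least three independent experiments, each run in triplicate.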

[2] = molecular target: Norepinephrine transporter (Rattus norvegicus, UniProt Q9WTR4); assay: Binding affinity towards norepinephrine transporter using [3H]nisoxetine as radioligand was determined; method in brief: as §1
[3] = molecular target: Sodium-dependent serotonin transporter (Rattus norvegicus, UniProt P31652); assay: Binding affinity towards serotonin transporter using [3H]citalopram as radioligand was determined; method in brief: as §1
[4] = molecular target: T2, Sodium-dependent dopamine transporter (Rattus norvegicus, UniProt P23977); assay: In vitro inhibitory activity of dopamine transporter using [3H]WIN-35428 as radioligand was determined
Method in brief: (§2)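 Rat brain DAT, radioligand displacement with [3H]WIN 35,428. Ki from at least three independent experiments, each run in triplicate.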

[5] = molecular target: T2, Sodium-dependent dopamine transporter; assay: In vitro potency for inhibiting [3H]- dopamine uptake was determined; assay type: functional
Method in brief: (§3)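 [3H]Dopamine uptake inhibition in rat brain synaptosomes, reported as IC50.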

[6] = molecular target: T2, Sodium-dependent dopamine transporter; assay: In vitro dopamine transporter binding affinity using [3H]WIN-35428 as radioligand was determined
[7] = molecular target: T2, Sodium-dependent dopamine transporter; assay: In vitro potency for inhibiting [3H]- dopamine uptake in rat brain was determined; assay type: functional, tissue-based; method in brief: as §3
[8] = molecular target: T2, Sodium-dependent dopamine transporter; assay: Binding affinity towards dopamine transporter; method in brief: as §2

T2 sequence (P23977 whole entry): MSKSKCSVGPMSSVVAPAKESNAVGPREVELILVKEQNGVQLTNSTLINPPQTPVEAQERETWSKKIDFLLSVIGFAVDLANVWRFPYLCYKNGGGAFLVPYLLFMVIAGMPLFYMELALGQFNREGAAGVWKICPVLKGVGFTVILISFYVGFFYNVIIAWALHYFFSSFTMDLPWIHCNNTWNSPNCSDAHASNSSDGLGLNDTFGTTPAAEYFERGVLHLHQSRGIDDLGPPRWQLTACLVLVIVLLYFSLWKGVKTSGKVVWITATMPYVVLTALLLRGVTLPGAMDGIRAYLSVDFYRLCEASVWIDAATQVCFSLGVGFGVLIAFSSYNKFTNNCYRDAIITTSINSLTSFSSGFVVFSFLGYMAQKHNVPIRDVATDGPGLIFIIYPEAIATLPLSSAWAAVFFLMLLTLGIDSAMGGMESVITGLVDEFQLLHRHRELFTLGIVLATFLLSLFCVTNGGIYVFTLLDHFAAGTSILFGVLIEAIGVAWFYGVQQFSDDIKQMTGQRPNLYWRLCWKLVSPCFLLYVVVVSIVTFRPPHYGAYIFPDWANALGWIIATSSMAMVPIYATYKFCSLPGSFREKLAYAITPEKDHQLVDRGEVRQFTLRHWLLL
Chain of Norepinephrine transporter (Q9WTR4 whole entry): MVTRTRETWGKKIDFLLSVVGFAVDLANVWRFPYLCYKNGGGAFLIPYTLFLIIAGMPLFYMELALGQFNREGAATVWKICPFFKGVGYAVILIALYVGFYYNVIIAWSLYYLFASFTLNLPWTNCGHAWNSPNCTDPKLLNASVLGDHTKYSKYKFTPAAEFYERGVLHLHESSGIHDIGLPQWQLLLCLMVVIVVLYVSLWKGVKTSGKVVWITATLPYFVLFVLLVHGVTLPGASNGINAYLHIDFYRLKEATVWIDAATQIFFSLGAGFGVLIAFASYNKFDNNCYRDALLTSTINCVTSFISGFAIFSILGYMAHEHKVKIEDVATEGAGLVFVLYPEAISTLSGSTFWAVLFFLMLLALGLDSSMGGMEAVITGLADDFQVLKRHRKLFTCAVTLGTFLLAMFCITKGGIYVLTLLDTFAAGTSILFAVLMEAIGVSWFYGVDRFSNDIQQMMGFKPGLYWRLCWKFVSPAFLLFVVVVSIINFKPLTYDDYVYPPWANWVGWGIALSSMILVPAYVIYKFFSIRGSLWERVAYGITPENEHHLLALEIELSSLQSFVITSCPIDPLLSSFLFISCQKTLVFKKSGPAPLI
Chain of Sodium-dependent serotonin transporter (P31652 whole entry): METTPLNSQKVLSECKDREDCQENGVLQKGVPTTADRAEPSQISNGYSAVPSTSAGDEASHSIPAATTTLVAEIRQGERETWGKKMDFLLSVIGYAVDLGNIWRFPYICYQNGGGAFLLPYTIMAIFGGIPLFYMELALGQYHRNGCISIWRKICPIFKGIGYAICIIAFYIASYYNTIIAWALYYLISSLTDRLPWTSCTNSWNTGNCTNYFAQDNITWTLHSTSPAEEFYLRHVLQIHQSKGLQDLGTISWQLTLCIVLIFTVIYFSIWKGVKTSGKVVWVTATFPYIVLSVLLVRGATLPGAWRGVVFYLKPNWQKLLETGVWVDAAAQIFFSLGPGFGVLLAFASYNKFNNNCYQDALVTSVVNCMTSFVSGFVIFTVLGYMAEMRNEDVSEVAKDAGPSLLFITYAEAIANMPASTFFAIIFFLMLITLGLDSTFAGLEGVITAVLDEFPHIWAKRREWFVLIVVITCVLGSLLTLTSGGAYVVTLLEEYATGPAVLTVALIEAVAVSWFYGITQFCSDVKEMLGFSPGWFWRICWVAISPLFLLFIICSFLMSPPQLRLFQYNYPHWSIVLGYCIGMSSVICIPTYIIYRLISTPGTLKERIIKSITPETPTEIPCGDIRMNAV

| SMILES | Ki [2] | IC50 [5] | Ki [6] | other results |
| --- | --- | --- | --- | --- |
| CN1C2CCC1[C@@H](C(=O)OCc1ccccc1)[C@@H](OC(c1ccc(F)cc1)c1ccc(F)cc1)C2 (single isomer, unassigned; (+)) | 2230 nM | – | – | Ki [1]: 4380 nM; Ki [3]: 2040 nM |
| CN1C2CCC1[C@@H](C(=O)OCCc1ccc(N=[N+]=[N-])c(I)c1)[C@@H](OC(c1ccc(F)cc1)c1ccc(F)cc1)C2 (some centres undefined) | – | – | – | IC50 [4]: 210 nM |
| CC(C)OC(=O)[C@@H]1C2CCC(C[C@@H]1OC(c1ccc(F)cc1)c1ccc(F)cc1)N2C (some centres undefined) | – | 6.2 nM | 30.3 nM | – |
| CN1C2CCC1[C@@H](C(=O)OCCc1ccccc1)[C@@H](OC(c1ccc(F)cc1)c1ccc(F)cc1)C2 (single isomer, unassigned; (+)) | 1030 nM | – | – | Ki [1]: 354 nM; Ki [3]: 3160 nM |
| CN1C2CCC1[C@@H](C(=O)OCCc1ccc(N=C=S)cc1)[C@@H](OC(c1ccc(F)cc1)c1ccc(F)cc1)C2 (some centres undefined) | – | – | – | IC50 [4]: 537 nM |
| CN1C2CCC1[C@@H](C(=O)OCCc1ccc(N=[N+]=[N-])c(I)c1)[C@@H](c1ccc(Cl)c(Cl)c1)C2 (some centres undefined) | – | – | – | IC50 [4]: 14.5 nM |
| CN1C2CCC1[C@@H](C(=O)OCCc1ccc(N)c(I)c1)[C@@H](OC(c1ccc(F)cc1)c1ccc(F)cc1)C2 (some centres undefined) | – | – | 42.3 nM | – |
| CC(C)OC(=O)[C@@H]1C2CCC(C[C@@H]1OC(c1ccc(F)cc1)c1ccc(F)cc1)N2C (single isomer, unassigned; (+)) | 642 nM | – | – | Ki [1]: 2680 nM; Ki [3]: 12000 nM |
| CN1C2CCC1[C@@H](C(=O)OCc1ccccc1)[C@@H](c1ccc(Cl)c(Cl)c1)C2 (some centres undefined) | – | – | 34.7 nM | IC50 [7]: 19 nM; Ki [8]: 100 nM |
| COC(=O)[C@@H]1C2CCC(C[C@@H]1c1ccc(Cl)c(Cl)c1)N2C (some centres undefined) | 15.8 nM | – | 6.3 nM | IC50 [7]: 1.4 nM; Ki [8]: 100 nM; Ki [1]: 3140 nM; Ki [3]: 1.46 nM |
| COC(=O)[C@@H]1C2CCC(C[C@@H]1OC(c1ccc(F)cc1)c1ccc(F)cc1)N2C (some centres undefined) | – | 1.5 nM | – | – |
| CN1C2CCC1[C@@H](C(=O)OCc1ccccc1)[C@@H](OC(c1ccc(F)cc1)c1ccc(F)cc1)C2 (some centres undefined) | – | 2.2 nM | 48.4 nM | – |
| CC(C)OC(=O)[C@@H]1C2CCC(C[C@@H]1c1ccc(Cl)c(Cl)c1)N2C (some centres undefined) | – | – | 17.9 nM | IC50 [7]: 2.7 nM; Ki [8]: 100 nM |
| CN1C2CCC1[C@@H](C(=O)OCCc1ccc(N)cc1)[C@@H](OC(c1ccc(F)cc1)c1ccc(F)cc1)C2 (some centres undefined) | 1340 nM | 8 nM | 36.7 nM | Ki [1]: 263 nM; Ki [3]: 1500 nM |
| CN1C2CCC1[C@@H](C(=O)OCCc1ccccc1)[C@@H](OC(c1ccc(F)cc1)c1ccc(F)cc1)C2 (some centres undefined) | – | 2.6 nM | 36.7 nM | – |
| CN1C2CCC1[C@@H](C(=O)OCCc1ccc([N+](=O)[O-])cc1)[C@@H](OC(c1ccc(F)cc1)c1ccc(F)cc1)C2 (some centres undefined) | – | 3.3 nM | 97.7 nM | – |
| CCOC(=O)[C@@H]1C2CCC(C[C@@H]1c1ccc(Cl)c(Cl)c1)N2C (some centres undefined) | – | – | 5.54 nM | IC50 [7]: 1.9 nM; Ki [8]: 100 nM |
| COC(=O)[C@@H]1C2CCC(C[C@@H]1OC(c1ccc(F)cc1)c1ccc(F)cc1)N2C (single isomer, unassigned; (+)) | 269 nM | – | – | – |
| CCOC(=O)[C@@H]1C2CCC(C[C@@H]1OC(c1ccc(F)cc1)c1ccc(F)cc1)N2C (some centres undefined) | 629 nM | 1.8 nM | 16.4 nM | – |
| CN1C2CCC1[C@@H](C(=O)OCCc1ccccc1)[C@@H](c1ccc(Cl)c(Cl)c1)C2 (some centres undefined) | – | – | 10.9 nM | IC50 [7]: 3.2 nM; Ki [8]: 100 nM |
